For assay [1], the target named is T1, Glucagon-like peptide 1 receptor (Rattus norvegicus) (UniProt P32301).
T1 sequence (whole entry): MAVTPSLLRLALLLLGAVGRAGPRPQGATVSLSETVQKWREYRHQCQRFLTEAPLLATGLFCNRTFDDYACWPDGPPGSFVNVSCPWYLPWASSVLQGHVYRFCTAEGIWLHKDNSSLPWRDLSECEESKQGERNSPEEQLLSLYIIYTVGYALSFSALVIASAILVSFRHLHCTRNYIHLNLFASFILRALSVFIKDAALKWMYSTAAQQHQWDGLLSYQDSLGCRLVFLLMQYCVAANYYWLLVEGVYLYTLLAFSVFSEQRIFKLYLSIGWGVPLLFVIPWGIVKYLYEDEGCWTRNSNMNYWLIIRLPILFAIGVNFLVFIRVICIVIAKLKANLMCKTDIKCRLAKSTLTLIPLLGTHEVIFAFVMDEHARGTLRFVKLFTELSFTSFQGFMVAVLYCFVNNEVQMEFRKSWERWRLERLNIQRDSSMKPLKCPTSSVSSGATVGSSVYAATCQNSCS
Kind of assay: Inhibition of [125I]GLP1 (7-36) amide binding to rat GLP1R expressed in HEK293 cells relative to untreated control. In kind it is cell-based. Details: concentration or dose not given beside the values. The settings on record: concentration not given here. The method in brief:
(§1)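 Membranes (17 μg protein) from HEK293 cells stably expressing rat GLP-1R were preincubated 5 h at 4 °C with FlashBlue beads (150 μg). Then 40 pM [125I]GLP-1(7−36) amide or [125I]Exendin(9−39) was added with aprotinin 2 μg/mL, leupeptin 100 μM and test compound at varied concentrations. Incubated overnight at 4 °C, then bound radioactivity counted. Mean ± SEM of two independent experiments.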

Assay [2] has as its target T1, Glucagon-like peptide 1 receptor (Rattus norvegicus). Nature of the assay: Inhibition of [125I]Exendin (9-39) binding to rat GLP1R expressed in HEK293 cells. In kind it is cell-based. The note with it: concentration not given here. Details: concentration or dose not given beside the values. The gist of the method:
as §1

Assay [3] concerns the target T2, Glucagon-like peptide 1 receptor (Rattus norvegicus, UniProt P32301).
T2 sequence (P32301 whole entry): T1 sequence (whole entry)
Kind of assay: Inhibition of [125I]GLP1 (7-36) amide binding to rat GLP1R expressed in HEK293 cells. In kind it is cell-based. The gist of the method: as §1

Assay [4] deals with T1, Glucagon-like peptide 1 receptor (Rattus norvegicus). Nature of the assay: Agonist activity at rat GLP1R expressed in HEK293 cells assessed as stimulation of cAMP levels incubated for 6 hrs by multiple response element/cAMP response element (MRE/CRE)-driven reporter gene assay relative to 10 nM GLP1. In kind it is functional, cell-based. The gist of the method: (§2)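 Stable HEK293 line co-expressing rat GLP-1R (pCMV-Tag2B) and a luciferase reporter with 3× MRE plus 1× CRE, seeded at 40000 cells/well and cultured overnight. Compounds in DMSO or GLP-1(7−37) were added for 6 h, then cells were lysed and luciferase read (Steady-Glo). The 10 nM GLP-1 maximum was taken as 100%. Mean ± SEM of two independent experiments; some values come from a single run.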

Assay [5] concerns the target T2, Glucagon-like peptide 1 receptor. Kind of assay: Agonist activity at rat GLP1R expressed in HEK293 cells assessed as stimulation of cAMP levels incubated for 6 hrs by multiple response element/cAMP response element (MRE/CRE)-driven reporter gene assay. In kind it is functional, cell-based. The method in brief:
as §2

Molecules are shown by their SMILES.

Turning to `CNC(=S)Nc1ccc(C(=O)N[C@]2(C(=O)O)[C@H](c3ccc(OC(=O)c4cccs4)c(OC)c3)[C@@](NC(=O)c3ccc(NC(=S)NC)cc3)(C(=O)O)[C@@H]2c2ccc(OC(=O)c3cccs3)c(OC)c2)cc1`, the inhibition is 72.7% in assay [1] and 70.1% in assay [2]. In addition, in assay [3], the 50% inhibitory concentration (IC50) was found to be 1.4 µM. Besides, the Efficacy in assay [4] amounted to 68%. Further, in assay [5], the concentration for a half-maximal effect (EC50) came out at 9.12 µM.

As to `COc1cc([C@H]2[C@](NC(=O)c3ccc(NC(=O)C4CCCC4)cc3)(C(=O)O)[C@@H](c3ccc(OC(=O)c4cccs4)c(OC)c3)[C@@]2(NC(=O)c2ccc(NC(=O)C3CCCC3)cc2)C(=O)O)ccc1OC(=O)c1cccs1`, the inhibition in assay [1] was 39.3%; in assay [2] it was 37.9%. This compound gave a 50% inhibitory concentration (IC50) in assay [3] of 0.3 µM. Further, the Efficacy in assay [4] amounted to 35.9%. The EC50 in assay [5] worked out at 0.657 µM.

In the case of `COc1cccc([C@H]2[C@](NC(=O)c3ccc(NC(=O)OC(C)(C)C)cc3)(C(=O)O)[C@@H](c3cccc(OC)c3)[C@]2(NC(=O)c2ccc(NC(=O)OC(C)(C)C)cc2)C(=O)O)c1`, the inhibition in assay [1] and in assay [2] was under 15% each time. In addition, in assay [3], the IC50 is over 20 µM. Besides, the Efficacy in assay [4] is under 15%. In addition, the EC50 in assay [5] was over 20 µM.

Turning to `CC(C)(C)OC(=O)Nc1ccc(C(=O)N[C@]2(C(=O)O)[C@H](c3ccccc3)[C@@](NC(=O)c3ccc(NC(=O)OC(C)(C)C)cc3)(C(=O)O)[C@@H]2c2ccccc2)cc1`, the inhibition in assay [1] and in assay [2] was under 15% each time. This compound also displayed an IC50 in assay [3] of over 20 µM. Moreover, in assay [4], the Efficacy is under 15%. The EC50 in assay [5] was over 20 µM.

For `CCC(=O)Oc1ccc([C@H]2[C@](NC(=O)c3ccc(NC(=O)OC(C)(C)C)cc3)(C(=O)O)[C@@H](c3ccc(OC(=O)CC)c(OC)c3)[C@]2(NC(=O)c2ccc(NC(=O)OC(C)(C)C)cc2)C(=O)O)cc1OC`, the inhibition in assay [1] amounted to 86%; in assay [2], 68.3%. This compound displayed a concentration for half-maximal inhibition (IC50) in assay [3] of 2.7 µM. Moreover, in assay [4], the Efficacy was 91%. In addition, the EC50 in assay [5] worked out at 2.5 µM.

As to `COc1cc([C@H]2[C@](NC(=O)c3ccc(NC(=O)OC(C)(C)C)cc3)(C(N)=O)[C@@H](c3ccc(OC(=O)c4cccs4)c(OC)c3)[C@]2(NC(=O)c2ccc(NC(=O)OC(C)(C)C)cc2)C(N)=O)ccc1OC(=O)c1cccs1`, the inhibition in assay [1] and in assay [2] was under 15% in each case. For the same compound, in assay [3], the half-inhibitory concentration (IC50) is over 20 µM. Also, the Efficacy in assay [4] was under 15%. The EC50 in assay [5] is over 20 µM.

For the compound `COc1cc([C@H]2[C@](NC(=O)c3ccc(NC(=O)C(C)C)cc3)(C(=O)O)[C@@H](c3ccc(OC(=O)C4CCC4)c(OC)c3)[C@]2(NC(=O)c2ccc(NC(=O)C(C)C)cc2)C(=O)O)ccc1OC(=O)C1CCC1`, the inhibition in assay [1] stood at 47.9%; in assay [2] it was 36.8%. The compound further showed a 50% inhibitory concentration (IC50) in assay [3] of 9.6 µM. For the same compound, in assay [4], the Efficacy was 50.7%. Also, the EC50 in assay [5] was 15.8 µM.

As for `CCCOc1ccc([C@H]2[C@](NC(=O)c3ccc(NC(=O)OC(C)(C)C)cc3)(C(=O)O)[C@@H](c3ccc(OCCC)cc3)[C@]2(NC(=O)c2ccc(NC(=O)OC(C)(C)C)cc2)C(=O)O)cc1`, the inhibition in assay [1] and in assay [2] was under 15% in each case. For the same compound, the half-maximal inhibitory concentration (IC50) in assay [3] is over 20 µM. In assay [4], the Efficacy is under 15%. Further, in assay [5], the EC50 was over 20 µM.

With `CCCC(=O)Oc1ccc([C@H]2[C@](NC(=O)c3ccc(NC(=O)OC(C)(C)C)cc3)(C(=O)O)[C@@H](c3ccc(OC(=O)CCC)c(OC)c3)[C@]2(NC(=O)c2ccc(NC(=O)OC(C)(C)C)cc2)C(=O)O)cc1OC`, the inhibition worked out at 65.1% in assay [1] and 53.8% in assay [2]. Besides, in assay [3], the 50% inhibitory concentration (IC50) is 7.5 µM. In assay [4], the Efficacy worked out at 86%. Further, the EC50 in assay [5] came out at 3.33 µM.

Turning to `COc1cc([C@H]2[C@](NC(=O)c3ccc(NC(=O)OC(C)(C)C)cc3)(C(=O)O)[C@@H](c3ccc(OCc4ccc(F)cc4)c(OC)c3)[C@]2(NC(=O)c2ccc(NC(=O)OC(C)(C)C)cc2)C(=O)O)ccc1OCc1ccc(F)cc1`, the inhibition in assay [1] and in assay [2] was under 15% each time. In assay [3], the IC50 is over 20 µM. For the same compound, the Efficacy in assay [4] was under 15%. The EC50 in assay [5] was over 20 µM.

For the compound `COc1cc([C@H]2[C@](NC(=O)c3ccc(NC(=O)C4CCC4)cc3)(C(=O)O)[C@@H](c3ccc(OC(=O)c4cccs4)c(OC)c3)[C@]2(NC(=O)c2ccc(NC(=O)C3CCC3)cc2)C(=O)O)ccc1OC(=O)c1cccs1`, the inhibition in assay [1] is 53.6%; in assay [2], 45.6%. The compound also came in with a concentration for half-maximal inhibition (IC50) in assay [3] of 1.2 µM. Moreover, the Efficacy in assay [4] was 87.5%. The EC50 in assay [5] amounted to 0.749 µM.

For the compound `COc1cc([C@H]2[C@](NC(=O)c3ccc(NC(=S)Nc4cccc5ccccc45)cc3)(C(=O)O)[C@@H](c3ccc(OC(=O)c4cccs4)c(OC)c3)[C@]2(NC(=O)c2ccc(NC(=S)Nc3cccc4ccccc34)cc2)C(=O)O)ccc1OC(=O)c1cccs1`, the inhibition worked out at 57.4% in assay [1] and 52.3% in assay [2]. Also, the IC50 in assay [3] worked out at 3 µM. Also, in assay [4], the Efficacy turned out to be 29.8%. Also, the concentration giving a half-maximal response (EC50) in assay [5] amounted to 2.12 µM.

Consider `CCOC(=O)CNC(=O)Nc1ccc(C(=O)N[C@]2(C(=O)O)[C@H](c3ccc(OC(=O)c4cccs4)c(OC)c3)[C@@](NC(=O)c3ccc(NC(=O)NCC(=O)OCC)cc3)(C(=O)O)[C@@H]2c2ccc(OC(=O)c3cccs3)c(OC)c2)cc1`, for which the inhibition in assay [1] was determined as 43.8%; in assay [2], 37.9%. Besides, the IC50 in assay [3] is 4.3 µM. Further, in assay [4], the Efficacy worked out at 33.7%. For the same compound, the EC50 in assay [5] turned out to be 4.5 µM.

`COc1cc([C@H]2[C@](NC(=O)c3ccc(NC(=O)C(C)(C)C)cc3)(C(=O)O)[C@@H](c3ccc(OC(=O)c4cccs4)c(OC)c3)[C@]2(NC(=O)c2ccc(NC(=O)C(C)(C)C)cc2)C(=O)O)ccc1OC(=O)c1cccs1`: the inhibition in assay [1] came out at 47.6%; in assay [2] it was 33.4%. The IC50 in assay [3] was found to be 0.5 µM. The Efficacy in assay [4] is 60.8%. The EC50 in assay [5] turned out to be 1.11 µM.

With `CCC(=O)Nc1ccc(C(=O)N[C@]2(C(=O)O)[C@H](c3ccc(OC(=O)c4cccs4)c(OC)c3)[C@@](NC(=O)c3ccc(NC(=O)CC)cc3)(C(=O)O)[C@@H]2c2ccc(OC(=O)c3cccs3)c(OC)c2)cc1`, the inhibition in assay [1] was 75.2%; in assay [2], 36.1%. Further, in assay [3], the concentration for half-maximal inhibition (IC50) is 4.9 µM. Moreover, the Efficacy in assay [4] is 48.4%. Also, the EC50 in assay [5] was determined as 0.696 µM.

As to `COc1cc([C@H]2[C@](NC(=O)c3ccc(NC(=O)OC(C)(C)C)cc3)(C(=O)O)[C@@H](c3ccc(OC(=O)C45CC6CC(CC(C6)C4)C5)c(OC)c3)[C@]2(NC(=O)c2ccc(NC(=O)OC(C)(C)C)cc2)C(=O)O)ccc1OC(=O)C12CC3CC(CC(C3)C1)C2`, the inhibition in assay [1] amounted to 75.8%; in assay [2], 63.5%. In assay [3], this compound came in with a half-inhibitory concentration (IC50) of 3.6 µM. Also, the Efficacy in assay [4] turned out to be 86%. The concentration for a half-maximal effect (EC50) in assay [5] was determined as 2.15 µM.

As to `COc1cc([C@H]2[C@](NC(=O)c3ccc(NC(=O)OC(C)(C)C)cc3)(C(=O)OC)[C@@H](c3ccc(OC(=O)c4cccs4)c(OC)c3)[C@]2(NC(=O)c2ccc(NC(=O)OC(C)(C)C)cc2)C(=O)OC)ccc1OC(=O)c1cccs1`, the inhibition in assay [1] and in assay [2] was under 15% in each case. The IC50 in assay [3] was over 20 µM. Also, the Efficacy in assay [4] was under 15%. Further, in assay [5], the EC50 was over 20 µM.

As to `CC(C)(C)OC(=O)Nc1ccc(C(=O)N[C@]2(C(=O)O)[C@H](c3cccc(OCc4ccccc4)c3)[C@@](NC(=O)c3ccc(NC(=O)OC(C)(C)C)cc3)(C(=O)O)[C@@H]2c2cccc(OCc3ccccc3)c2)cc1`, the inhibition in assay [1] and in assay [2] was under 15% throughout. Besides, in assay [3], the half-maximal inhibitory concentration (IC50) was over 20 µM. In addition, the Efficacy in assay [4] is under 15%. In addition, the EC50 in assay [5] was over 20 µM.

Regarding `COc1cc([C@H]2[C@](NC(=O)c3ccc(NC(C)=O)cc3)(C(=O)O)[C@@H](c3ccc(OC(=O)c4cccs4)c(OC)c3)[C@]2(NC(=O)c2ccc(NC(C)=O)cc2)C(=O)O)ccc1OC(=O)c1cccs1`, the inhibition in assay [1] amounted to 55.4%; in assay [2], 30.6%. This compound also returned an IC50 in assay [3] of 2.31 µM. For the same compound, in assay [4], the Efficacy was found to be 61.1%. Besides, in assay [5], the EC50 worked out at 0.118 µM.

In the case of `COc1cc([C@H]2C[C@]2(NC(=O)c2ccc(NC(=O)OC(C)(C)C)cc2)C(=O)O)ccc1OC(=O)c1cccs1`, the inhibition in assay [1] and in assay [2] was under 15% in each case. The IC50 in assay [3] is over 20 µM. Moreover, in assay [4], the Efficacy is under 15%. Also, in assay [5], the EC50 was over 20 µM.

The record behind these values is ChEMBL document CHEMBL2157924, “Cyclobutane derivatives as novel nonpeptidic small molecule agonists of glucagon-like peptide-1 receptor” (J Med Chem, 2012).
